Test [1] deals with Hepatocyte growth factor receptor (Homo sapiens, UniProt P08581). Briefly: Inhibition of c-Met (unknown origin) using poly (Glu, Tyr) 4:1 as substrate after 30 mins by HTRF assay. In general terms: In TR-FRET formats the signal depends on donor and acceptor labels being close together.
Test [2] relates to HT-29. Briefly: Cytotoxicity against human HT-29 cells after 72 hrs by MTT assay. The conditions noted are these: HT-29, 72 h.
For test [3], the system named is A549. Kind of test: Cytotoxicity against human A549 cells after 72 hrs by MTT assay. The conditions noted are these: A549, 72 h. (In general: Formazan colour is commonly taken as a measure of viable cells.)
Test [4] concerns NCI-H460. Kind of test: Cytotoxicity against human H460 cells after 72 hrs by MTT assay. Format: functional, cell-based. To be noted: NCI-H460, 72 h. In outline:
(§1)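 Cells grown in MEM with 10% FBS. About 4 × 10³ cells per well, incubated 24 h at 37°C in 5% CO₂. Compound added at the indicated final concentrations, then 72 h culture. MTT at […] final for 4 h at 37°C. Three independent experiments; IC50 reported as mean.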

Test [5] relates to U-87 MG. Briefly: Cytotoxicity against human U87MG cells after 72 hrs by MTT assay. Format: functional, cell-based, U-87MG ATCC. The procedure, abridged: as §1
Test [6] concerns HT-29. Briefly: Potency index, ratio of foretinib IC50 to compound IC50 for human HT-29 cells. Format: functional.
The test system of test [7] is A549. Briefly: Potency index, ratio of foretinib IC50 to compound IC50 for human A549 cells. Format: functional.
The nature of test [8]: Potency index, ratio of foretinib IC50 to compound IC50 for human H460 cells. Format: functional.
For test [9], the system named is U-87 MG. Kind of test: Potency index, ratio of foretinib IC50 to compound IC50 for human U87MG cells. Format: functional, U-87MG ATCC.
In test [10] the target is T1, Receptor-type tyrosine-protein kinase FLT3 (Homo sapiens, UniProt P36888).
T1 sequence (P36888 whole entry): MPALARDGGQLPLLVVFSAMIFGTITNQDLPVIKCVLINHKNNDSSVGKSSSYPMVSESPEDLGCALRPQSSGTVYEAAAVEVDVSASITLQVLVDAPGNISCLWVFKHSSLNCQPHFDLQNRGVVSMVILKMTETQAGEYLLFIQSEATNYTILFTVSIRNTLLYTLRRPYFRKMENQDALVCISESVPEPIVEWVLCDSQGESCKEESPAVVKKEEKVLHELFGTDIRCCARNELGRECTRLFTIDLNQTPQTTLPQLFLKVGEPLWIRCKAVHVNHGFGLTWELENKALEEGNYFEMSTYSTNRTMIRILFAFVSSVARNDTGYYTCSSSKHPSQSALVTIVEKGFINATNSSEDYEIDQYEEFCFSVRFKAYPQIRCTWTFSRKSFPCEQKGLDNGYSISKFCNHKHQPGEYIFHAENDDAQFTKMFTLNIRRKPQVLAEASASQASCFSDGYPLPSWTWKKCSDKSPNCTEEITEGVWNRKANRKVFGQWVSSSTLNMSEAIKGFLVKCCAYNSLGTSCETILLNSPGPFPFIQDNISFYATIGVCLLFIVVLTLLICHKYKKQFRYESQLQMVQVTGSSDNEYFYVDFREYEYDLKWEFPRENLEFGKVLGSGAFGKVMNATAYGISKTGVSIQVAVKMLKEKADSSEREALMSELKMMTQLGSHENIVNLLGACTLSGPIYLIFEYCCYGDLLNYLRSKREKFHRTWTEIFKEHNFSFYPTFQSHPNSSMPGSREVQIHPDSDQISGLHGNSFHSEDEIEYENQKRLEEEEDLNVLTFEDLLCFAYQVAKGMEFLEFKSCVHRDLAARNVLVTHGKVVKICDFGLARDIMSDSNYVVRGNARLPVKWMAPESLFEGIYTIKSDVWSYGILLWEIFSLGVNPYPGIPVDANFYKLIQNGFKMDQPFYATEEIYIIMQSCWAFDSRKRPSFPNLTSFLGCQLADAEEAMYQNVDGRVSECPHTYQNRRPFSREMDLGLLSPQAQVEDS
Briefly: Inhibition of Flt-3 (unknown origin) using poly (Glu, Tyr) 4:1 as substrate after 30 mins by HTRF assay. In outline: (§2)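 Purified kinase protein added to start the reaction on preloaded poly(Glu,Tyr) 4:1 substrate at 20 µg/mL. ATP 10 mM solution in HEPES 50 mM pH 7.0 buffer with DTT, MgCl₂, MnCl₂ and 0.1% NaN₃. Compounds added in 1% DMSO. Reaction run 30 min at 25°C, stopped with Streptavidin-XL665 plus Tk antibody cryptate, read at 320/615 nm. Percent inhibition taken against enzyme-free and full-enzyme controls; IC50 from inhibition curves.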

The target of test [11] is Platelet-derived growth factor receptor beta (Homo sapiens, UniProt P09619). Briefly: Inhibition of PDGFRbeta (unknown origin) using poly (Glu, Tyr) 4:1 as substrate after 30 mins by HTRF assay. In outline:
as §2

The target in test [12] is Mast/stem cell growth factor receptor Kit (Homo sapiens, UniProt P10721). Kind of test: Inhibition of c-Kit (unknown origin) using poly (Glu, Tyr) 4:1 as substrate after 30 mins by HTRF assay. The procedure, abridged:
as §2

In test [13] the target is Vascular endothelial growth factor receptor 2 (Homo sapiens, UniProt P35968). Briefly: Inhibition of VEGFR-2 (unknown origin) using poly (Glu, Tyr) 4:1 as substrate after 30 mins by HTRF assay. The procedure, abridged:
as §2

Test [14] addresses Epidermal growth factor receptor (Homo sapiens, UniProt P00533). Kind of test: Inhibition of EGFR (unknown origin) using poly (Glu, Tyr) 4:1 as substrate after 30 mins by HTRF assay. The procedure, abridged:
as §2

Broadly, the IC50 is the concentration that inhibits the measured activity by half. Higher therefore signals weaker potency in that assay.

Chain of Hepatocyte growth factor receptor (P08581 whole entry): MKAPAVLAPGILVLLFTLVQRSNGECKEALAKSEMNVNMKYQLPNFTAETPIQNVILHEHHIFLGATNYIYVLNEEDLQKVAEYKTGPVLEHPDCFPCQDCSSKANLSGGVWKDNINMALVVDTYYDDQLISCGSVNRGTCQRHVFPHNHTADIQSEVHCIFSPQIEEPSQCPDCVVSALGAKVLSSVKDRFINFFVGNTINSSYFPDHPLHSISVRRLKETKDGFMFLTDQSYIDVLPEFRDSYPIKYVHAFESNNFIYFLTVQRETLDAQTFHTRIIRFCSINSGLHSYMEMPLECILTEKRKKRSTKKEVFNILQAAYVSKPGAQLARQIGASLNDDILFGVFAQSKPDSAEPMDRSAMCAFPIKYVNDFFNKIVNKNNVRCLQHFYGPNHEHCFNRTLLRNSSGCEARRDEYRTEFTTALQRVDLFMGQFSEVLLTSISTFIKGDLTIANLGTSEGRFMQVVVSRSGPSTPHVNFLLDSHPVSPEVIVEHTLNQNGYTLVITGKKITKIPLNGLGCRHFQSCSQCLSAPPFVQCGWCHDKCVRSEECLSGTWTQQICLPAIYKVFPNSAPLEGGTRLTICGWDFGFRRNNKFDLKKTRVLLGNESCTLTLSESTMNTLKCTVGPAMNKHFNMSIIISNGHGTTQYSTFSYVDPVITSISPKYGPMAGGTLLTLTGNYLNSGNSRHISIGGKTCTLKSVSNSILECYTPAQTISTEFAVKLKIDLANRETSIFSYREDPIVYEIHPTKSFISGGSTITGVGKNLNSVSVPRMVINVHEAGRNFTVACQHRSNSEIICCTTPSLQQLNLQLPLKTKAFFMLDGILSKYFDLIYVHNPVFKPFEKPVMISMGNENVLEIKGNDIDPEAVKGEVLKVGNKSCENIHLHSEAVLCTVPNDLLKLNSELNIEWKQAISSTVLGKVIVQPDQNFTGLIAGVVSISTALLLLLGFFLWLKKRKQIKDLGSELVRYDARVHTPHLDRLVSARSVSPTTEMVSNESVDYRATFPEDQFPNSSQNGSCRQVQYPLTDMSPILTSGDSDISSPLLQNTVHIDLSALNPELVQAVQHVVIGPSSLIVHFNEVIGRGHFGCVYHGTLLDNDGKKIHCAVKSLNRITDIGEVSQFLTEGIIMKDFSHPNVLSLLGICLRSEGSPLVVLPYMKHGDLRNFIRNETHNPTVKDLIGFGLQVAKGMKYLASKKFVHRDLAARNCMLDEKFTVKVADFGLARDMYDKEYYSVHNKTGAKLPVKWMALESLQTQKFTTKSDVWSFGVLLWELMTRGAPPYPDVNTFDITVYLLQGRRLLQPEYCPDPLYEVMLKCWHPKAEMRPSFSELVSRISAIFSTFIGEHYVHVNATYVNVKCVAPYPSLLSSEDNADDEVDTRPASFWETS
Chain of Mast/stem cell growth factor receptor Kit (P10721 whole entry): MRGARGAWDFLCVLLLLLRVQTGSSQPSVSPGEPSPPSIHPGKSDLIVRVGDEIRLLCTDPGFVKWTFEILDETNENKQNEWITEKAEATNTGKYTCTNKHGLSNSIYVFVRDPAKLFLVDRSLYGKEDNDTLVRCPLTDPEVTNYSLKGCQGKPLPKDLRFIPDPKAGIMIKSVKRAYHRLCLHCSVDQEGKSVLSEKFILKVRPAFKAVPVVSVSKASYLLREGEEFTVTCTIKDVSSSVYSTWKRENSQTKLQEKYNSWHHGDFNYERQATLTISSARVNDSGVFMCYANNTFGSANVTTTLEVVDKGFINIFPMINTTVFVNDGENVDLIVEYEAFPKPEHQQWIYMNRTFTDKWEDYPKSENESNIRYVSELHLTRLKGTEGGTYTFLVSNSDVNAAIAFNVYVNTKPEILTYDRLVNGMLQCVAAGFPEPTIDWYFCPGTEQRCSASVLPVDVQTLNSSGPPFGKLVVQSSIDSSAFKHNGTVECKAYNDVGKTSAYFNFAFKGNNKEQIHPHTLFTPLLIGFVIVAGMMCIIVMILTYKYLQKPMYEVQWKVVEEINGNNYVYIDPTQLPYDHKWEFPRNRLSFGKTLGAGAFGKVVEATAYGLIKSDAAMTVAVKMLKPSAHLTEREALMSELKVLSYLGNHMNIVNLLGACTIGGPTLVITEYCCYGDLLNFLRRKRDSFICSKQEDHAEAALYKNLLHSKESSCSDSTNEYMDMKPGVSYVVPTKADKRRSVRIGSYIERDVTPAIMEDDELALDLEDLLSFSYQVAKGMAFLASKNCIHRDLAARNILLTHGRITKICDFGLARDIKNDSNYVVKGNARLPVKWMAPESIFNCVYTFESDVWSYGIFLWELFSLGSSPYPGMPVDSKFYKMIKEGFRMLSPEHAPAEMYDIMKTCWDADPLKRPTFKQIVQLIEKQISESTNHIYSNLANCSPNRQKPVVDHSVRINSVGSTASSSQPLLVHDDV
Chain of Vascular endothelial growth factor receptor 2 (P35968 whole entry): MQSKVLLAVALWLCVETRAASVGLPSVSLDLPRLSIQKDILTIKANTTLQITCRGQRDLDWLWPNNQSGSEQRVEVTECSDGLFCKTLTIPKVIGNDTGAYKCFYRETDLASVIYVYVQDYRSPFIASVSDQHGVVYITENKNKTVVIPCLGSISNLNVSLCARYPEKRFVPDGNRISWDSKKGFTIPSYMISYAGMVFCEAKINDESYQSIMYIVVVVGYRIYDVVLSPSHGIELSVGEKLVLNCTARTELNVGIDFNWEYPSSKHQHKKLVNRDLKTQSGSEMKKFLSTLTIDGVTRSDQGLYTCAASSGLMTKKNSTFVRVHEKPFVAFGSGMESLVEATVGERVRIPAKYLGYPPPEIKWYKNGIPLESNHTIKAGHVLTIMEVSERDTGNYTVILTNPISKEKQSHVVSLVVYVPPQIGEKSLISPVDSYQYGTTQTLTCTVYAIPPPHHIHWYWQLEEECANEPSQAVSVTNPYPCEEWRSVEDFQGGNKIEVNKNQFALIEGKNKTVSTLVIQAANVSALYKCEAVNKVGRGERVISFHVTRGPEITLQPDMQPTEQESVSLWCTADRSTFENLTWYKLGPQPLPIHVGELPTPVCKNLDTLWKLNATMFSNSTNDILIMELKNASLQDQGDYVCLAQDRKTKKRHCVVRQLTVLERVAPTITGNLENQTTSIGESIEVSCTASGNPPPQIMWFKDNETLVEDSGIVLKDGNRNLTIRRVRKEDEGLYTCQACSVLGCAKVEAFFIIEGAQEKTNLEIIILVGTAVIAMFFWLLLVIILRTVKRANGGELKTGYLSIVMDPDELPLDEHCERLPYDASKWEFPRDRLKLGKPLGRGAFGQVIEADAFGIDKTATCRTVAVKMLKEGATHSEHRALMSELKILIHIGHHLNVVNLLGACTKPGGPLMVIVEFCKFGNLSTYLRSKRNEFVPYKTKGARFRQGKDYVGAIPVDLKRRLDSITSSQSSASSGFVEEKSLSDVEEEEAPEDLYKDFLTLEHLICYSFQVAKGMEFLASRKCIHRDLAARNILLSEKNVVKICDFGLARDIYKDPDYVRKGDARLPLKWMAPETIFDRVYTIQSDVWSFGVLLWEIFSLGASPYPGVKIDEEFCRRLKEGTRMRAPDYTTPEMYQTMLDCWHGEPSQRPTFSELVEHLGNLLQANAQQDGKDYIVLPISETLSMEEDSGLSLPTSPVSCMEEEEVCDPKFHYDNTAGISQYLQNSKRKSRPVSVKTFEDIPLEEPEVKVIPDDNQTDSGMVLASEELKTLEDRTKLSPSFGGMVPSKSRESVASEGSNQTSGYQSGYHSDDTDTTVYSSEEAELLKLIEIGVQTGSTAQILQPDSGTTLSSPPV
Chain of Platelet-derived growth factor receptor beta (P09619 whole entry): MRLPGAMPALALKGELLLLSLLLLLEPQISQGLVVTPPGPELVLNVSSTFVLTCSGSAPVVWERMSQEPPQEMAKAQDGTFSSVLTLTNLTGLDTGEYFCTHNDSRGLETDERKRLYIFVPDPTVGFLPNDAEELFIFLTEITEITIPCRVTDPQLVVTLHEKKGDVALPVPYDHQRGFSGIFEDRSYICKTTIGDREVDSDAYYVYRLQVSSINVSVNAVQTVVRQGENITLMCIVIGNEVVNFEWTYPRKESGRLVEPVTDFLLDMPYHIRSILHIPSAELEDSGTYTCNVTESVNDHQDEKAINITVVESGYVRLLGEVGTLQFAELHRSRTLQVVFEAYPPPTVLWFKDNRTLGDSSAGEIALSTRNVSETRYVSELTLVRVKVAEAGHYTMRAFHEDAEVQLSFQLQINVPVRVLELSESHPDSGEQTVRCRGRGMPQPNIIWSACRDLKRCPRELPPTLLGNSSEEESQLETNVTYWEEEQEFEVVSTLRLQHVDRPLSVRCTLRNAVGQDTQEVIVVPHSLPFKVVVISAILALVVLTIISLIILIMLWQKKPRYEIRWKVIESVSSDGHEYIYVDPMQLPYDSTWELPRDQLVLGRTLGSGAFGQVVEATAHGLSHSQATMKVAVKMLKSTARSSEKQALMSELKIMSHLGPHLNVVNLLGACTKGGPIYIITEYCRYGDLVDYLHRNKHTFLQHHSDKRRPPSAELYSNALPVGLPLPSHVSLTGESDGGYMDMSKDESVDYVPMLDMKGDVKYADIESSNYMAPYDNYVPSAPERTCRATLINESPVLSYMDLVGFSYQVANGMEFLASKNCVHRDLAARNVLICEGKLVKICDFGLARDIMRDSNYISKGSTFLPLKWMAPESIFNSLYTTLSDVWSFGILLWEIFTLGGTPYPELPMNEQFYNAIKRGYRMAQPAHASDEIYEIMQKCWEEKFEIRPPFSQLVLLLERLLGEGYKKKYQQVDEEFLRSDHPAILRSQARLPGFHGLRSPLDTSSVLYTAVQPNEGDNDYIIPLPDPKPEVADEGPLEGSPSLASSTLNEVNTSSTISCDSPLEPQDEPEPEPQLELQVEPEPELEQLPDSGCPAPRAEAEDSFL

`Cc1ccc(C)c(-n2nc(C(=O)Nc3ccc(Oc4ccnc5c4ccn5C)cc3)c(C)cc2=O)c1` had an IC50 in [1] of 41.3 nM.

Consider `Cc1cc(=O)n(-c2ccccc2F)nc1C(=O)Nc1ccc(Oc2ccnc3[nH]ccc23)cc1`, for which the IC50 in test [1] worked out at 12.6 nM.

In turn, `Cc1ccc(C)c(-n2nc(C(=O)Nc3ccc(Oc4ccnc5[nH]ccc45)cc3)c(C)cc2=O)c1` displayed an IC50 in [1] of 33.5 nM.

With `Cc1cc(=O)n(-c2ccc(Br)cc2F)nc1C(=O)Nc1ccc(Oc2ccnc3[nH]ccc23)cc1`, the IC50 in [1] stood at 41.2 nM.

For the molecule `Cc1cc(=O)n(-c2ccccc2C(F)(F)F)nc1C(=O)Nc1ccc(Oc2ccnc3c2ccn3C)cc1`, the midpoint of inhibition in [1], the IC50, lay at 46.3 nM.

On to `Cc1cc(=O)n(-c2ccc(F)cc2)nc1C(=O)Nc1ccc(Oc2ccnc3[nH]ccc23)c(F)c1`, for which the IC50 was 1.06 nM in test [1]; 39 nM in [2]; 46 nM in test [3]; 91 nM in test [4]; 760 nM in test [5]; 1.32 nM in [10]. Moreover, the IC50 was 3.26 nM in test [11], 318 nM in test [12], 672 nM in test [13] and 725 nM in test [14]. Also, the “Ratio IC50” value in [6] was 6.4; in [7] it was 7.8; in test [8], 3.2; in test [9], 1.3.

As for `Cc1cc(=O)n(-c2cccc(F)c2)nc1C(=O)Nc1ccc(Oc2ccnc3[nH]ccc23)cc1`, the IC50 in test [1] worked out at 11.6 nM; in test [2] it was 210 nM; in test [3], 420 nM; in test [4] it was 190 nM; in [5], 3420 nM.

As for `Cc1cc(=O)n(-c2ccc(Cl)cc2Cl)nc1C(=O)Nc1ccc(Oc2ccnc3[nH]ccc23)c(F)c1`, in test [1], the IC50 was 22.4 nM.

As for `Cc1cc(=O)n(-c2ccc(F)cc2)nc1C(=O)Nc1ccc(Oc2ccnc3c2ccn3C)cc1`, inhibition in test [1] was half-maximal at 9.21 nM (IC50).

`Cc1cc(=O)n(-c2cccc(C(F)(F)F)c2)nc1C(=O)Nc1ccc(Oc2ccnc3[nH]ccc23)cc1`: the IC50 in test [1] was 35.3 nM. Against the preceding molecule, the IC50 is about 3.8-fold higher.

In [1], `Cc1cc(=O)n(-c2ccccc2)nc1C(=O)Nc1ccc(Oc2ccnc3[nH]ccc23)cc1` displayed an IC50 of 18.3 nM.

With `Cc1cc(=O)n(-c2cccc(C(F)(F)F)c2)nc1C(=O)Nc1ccc(Oc2ccnc3c2ccn3C)c(F)c1`, the IC50 worked out at 29.3 nM in [1]; 360 nM in test [2]; 620 nM in test [3]; 520 nM in [4]; 2310 nM in test [5].

For the molecule `Cc1ccccc1-n1nc(C(=O)Nc2ccc(Oc3ccnc4[nH]ccc34)c(F)c2)c(C)cc1=O`, the midpoint of inhibition in test [1], the IC50, lay at 10.3 nM.

For the molecule `Cc1cc(=O)n(-c2ccc(F)c(Cl)c2)nc1C(=O)Nc1ccc(Oc2ccnc3c2ccn3C)cc1`, in test [1], the IC50 is 45.3 nM.

`Cc1cc(=O)n(-c2ccccc2F)nc1C(=O)Nc1ccc(Oc2ccnc3c2ccn3C)cc1` came in with an IC50 in test [1] of 14.4 nM.

Consider `Cc1cc(=O)n(-c2ccccc2C(F)(F)F)nc1C(=O)Nc1ccc(Oc2ccnc3[nH]ccc23)cc1`, for which half-maximal inhibition in test [1] (IC50) was put at 39.5 nM.

Consider `COc1ccc(-n2nc(C(=O)Nc3ccc(Oc4ccnc5[nH]ccc45)cc3)c(C)cc2=O)cc1`, for which, in test [1], the IC50 is 46.9 nM.

As for `Cc1cc(=O)n(-c2ccc(F)c(Cl)c2)nc1C(=O)Nc1ccc(Oc2ccnc3[nH]ccc23)cc1`, half-maximal inhibition in [1] (IC50) was put at 42.2 nM.

For the molecule `Cc1cc(=O)n(-c2ccc(Br)cc2F)nc1C(=O)Nc1ccc(Oc2ccnc3[nH]ccc23)c(F)c1`, it took 18.2 nM to reach half-maximal inhibition in test [1] (IC50).

Take `Cc1cc(=O)n(-c2cccc(F)c2)nc1C(=O)Nc1ccc(Oc2ccnc3[nH]ccc23)c(F)c1`: the IC50 in test [1] was determined as 5.61 nM.

Take `Cc1cc(=O)n(-c2cccc(C(F)(F)F)c2)nc1C(=O)Nc1ccc(Oc2ccnc3c2ccn3C)cc1`: the IC50 in [1] worked out at 32.2 nM. Compared with the last molecule, the IC50 is about 5.7-fold higher.

In test [1], `Cc1cc(=O)n(-c2cccc(Br)c2)nc1C(=O)Nc1ccc(Oc2ccnc3c2ccn3C)cc1` had an IC50 of 10.5 nM. Against the preceding molecule, the IC50 is about 3.1-fold lower.

As to `Cc1cc(=O)n(-c2ccc(Cl)cc2Cl)nc1C(=O)Nc1ccc(Oc2ccnc3c2ccn3C)cc1`, the IC50 in test [1] was 49.2 nM.

Turning to `Cc1cc(=O)n(-c2ccccc2F)nc1C(=O)Nc1ccc(Oc2ccnc3[nH]ccc23)c(F)c1`, in test [1], half-maximal inhibition (IC50) required 5.02 nM.

`COc1ccc(-n2nc(C(=O)Nc3ccc(Oc4ccnc5[nH]ccc45)c(F)c3)c(C)cc2=O)cc1` returned a half-inhibitory concentration (IC50) in [1] of 18.3 nM.

For the molecule `Cc1cc(=O)n(-c2cccc(F)c2)nc1C(=O)Nc1ccc(Oc2ccnc3c2ccn3C)cc1`, the IC50 in test [1] was found to be 15.3 nM; in test [2], 320 nM; in [3], 410 nM; in test [4], 320 nM; in test [5] it was 8820 nM.

`Cc1cc(=O)n(-c2ccc(Br)cc2F)nc1C(=O)Nc1ccc(Oc2ccnc3c2ccn3C)cc1`: in test [1], the IC50 stood at 36.2 nM.

On to `Cc1ccccc1-n1nc(C(=O)Nc2ccc(Oc3ccnc4[nH]ccc34)cc2)c(C)cc1=O`, for which the midpoint of inhibition in test [1], the IC50, lay at 19.1 nM.

`Cc1cc(=O)n(-c2ccccc2C(F)(F)F)nc1C(=O)Nc1ccc(Oc2ccnc3[nH]ccc23)c(F)c1` yielded an IC50 in test [1] of 11.2 nM.

As to `Cc1cc(=O)n(-c2ccc(Cl)cc2Cl)nc1C(=O)Nc1ccc(Oc2ccnc3[nH]ccc23)cc1`, the midpoint of inhibition in [1], the IC50, lay at 56.3 nM.

For `Cc1cc(=O)n(-c2ccc(F)cc2)nc1C(=O)Nc1ccc(Oc2ccnc3[nH]ccc23)cc1`, the IC50 came to 8.42 nM in test [1]; 140 nM in [2]; 230 nM in [3]; 160 nM in test [4]; 5460 nM in test [5].

On to `Cc1cc(=O)n(-c2ccccc2)nc1C(=O)Nc1ccc(Oc2ccnc3c2ccn3C)cc1`, for which the IC50 in test [1] stood at 19.5 nM.

The record behind these values is ChEMBL document CHEMBL4033630, “Discovery of novel 7-azaindole derivatives bearing dihydropyridazine moiety as c-Met kinase inhibitors” (Eur J Med Chem, 2017).
